Screens deposited in PubChem BioAssay by The Scripps Research Institute Molecular Screening Center.
ABHD4 inh: ABHD4 (mouse) inhibition, primary FP screen | Q8VD66 | purified mABHD4, FP-Rh probe fluorescence polarization | inhibition, % at 8.92 µM | 0.54% of 370,000 active;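 active = inhibition exceeding the mean over every tested compound plus 3 SD, cut at about 30% in these data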;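 also: 0% = plate median of compound wells and 100% = S159A mutant with DMSO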
Target sequence (Q8VD66 whole entry, looked up): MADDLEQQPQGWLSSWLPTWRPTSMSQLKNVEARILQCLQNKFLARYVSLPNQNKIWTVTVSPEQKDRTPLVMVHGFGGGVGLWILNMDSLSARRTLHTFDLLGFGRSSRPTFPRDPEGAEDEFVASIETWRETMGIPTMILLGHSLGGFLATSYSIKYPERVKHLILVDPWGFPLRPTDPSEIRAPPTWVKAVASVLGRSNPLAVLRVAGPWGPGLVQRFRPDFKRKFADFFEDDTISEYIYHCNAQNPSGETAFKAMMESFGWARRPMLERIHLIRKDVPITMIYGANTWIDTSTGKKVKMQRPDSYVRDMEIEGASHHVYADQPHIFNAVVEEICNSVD
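Test system: mABHD4 protein; Read-out basis: % inhibition; Incubation: 45 min + 60 min at 25 °C; Repeats: single replicate; Technique: fluorescence polarization with parallel and perpendicular emission, 525/598 nm; Compound: 8.92 µM, single dose; Benchmarks: full inhibition S159A mutant plus DMSO, zero as sample-well median.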
PAFAH1B3 inh: blocks human PAF acetylhydrolase 1B catalytic subunit 3; Q15102; recombinant PAFAH1B3, FP-rhodamine probe, fluorescence polarization; inhibition, % at 3.39 µM; 0.28% of 340,000 active; AID 492972;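 active = inhibition above the screen-wide average of all tested compounds plus 3 SD, cut at about 25% in these data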;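 also: 0% = enzyme with DMSO only and 100% = wells lacking PAFAH1B3 protein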
Target sequence (Q15102 whole entry, looked up): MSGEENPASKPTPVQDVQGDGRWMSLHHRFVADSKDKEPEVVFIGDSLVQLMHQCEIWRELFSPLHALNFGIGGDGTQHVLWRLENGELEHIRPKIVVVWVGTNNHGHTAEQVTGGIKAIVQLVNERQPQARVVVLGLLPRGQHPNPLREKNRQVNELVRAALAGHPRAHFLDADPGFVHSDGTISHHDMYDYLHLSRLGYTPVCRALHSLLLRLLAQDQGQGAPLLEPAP
PAFAH2 FP inh: PAFAH2 (human) inhibition | Q99487 | recombinant PAFAH2, FP-rhodamine activity probe, fluorescence polarization | inhibition, % at 3.39 µM | 0.99% of 340,000 active;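 active = inhibition above the mean over all tested compounds plus 3 SD, cut at about 30% in these data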;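 also: inhibitors block probe labeling of enzyme so polarization drops; 0% = enzyme with DMSO and 100% = wells lacking PAFAH2 protein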
PAFAH1B2 inh: inhibitors of human PAFAH1B2 | P68402 | recombinant PAFAH1B2, FP-rhodamine activity probe, fluorescence polarization | inhibition, % at 3.39 µM | 1.2% of 340,000 active | AID 492953;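 active = inhibition above the mean of all tested compounds plus 3 SD, cut at about 24% in these data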;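 also: 0% = enzyme with DMSO and 100% = wells lacking PAFAH1B2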
pPAFAH inh: inhibitors of human plasma PAF acetylhydrolase (pPAFAH); Q13093; recombinant pPAFAH, FP-rhodamine probe fluorescence polarization; inhibition, % at 3.39 µM; 1.5% of 330,000 active;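 active = inhibition above the mean inhibition across the screen plus 3 SD, cut at about 25% in these data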;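 also: inhibitors block binding of the rhodamine activity-based probe so polarization drops; 0% = enzyme with DMSO and 100% = wells lacking pPAFAH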
HTRA1 inhibitor: HTRA1 (human) protease inhibition. Q92743. recombinant HTRA1, FP-rhodamine activity-based probe, fluorescence polarization. inhibition, % at 5.96 µM. 0.5% of 340,000 active; in the data active = inhibition above about 36%;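 also: 0% = enzyme with DMSO and 100% = wells lacking enzyme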
PAFAH2 confirm: confirmation of human PAFAH2 inhibitors. inhibition, % at 3.39 µM. recombinant PAFAH2, FP-rhodamine activity probe, fluorescence polarization. 65% of 2,300 active. AID 493030. shares compounds with PAFAH2 FP inh;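 active = mean inhibition over three repeats above a set limit taken from the earlier primary screen, cut at about 30% in these data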;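 also: inhibitor blocks binding of rhodamine activity probe so polarization falls; 0% = enzyme with DMSO and 100% = wells lacking PAFAH2 protein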
HTRA1 conf: HTRA1 (human) inhibition, confirmation; recombinant HTRA1, FP-rhodamine activity-based probe, fluorescence polarization; inhibition, % at 5.96 µM; 66% of 1,600 active; shares compounds with HTRA1 inhibitor;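 active = mean inhibition over three repeats above a set limit taken from the earlier primary screen, cut at about 37% in these data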;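 also: 0% = HTRA1 with DMSO and 100% = wells lacking HTRA1; inhibitors block probe binding so polarization drops and inhibition rises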
mABHD4 conf: confirmation of mouse ABHD4 inhibitors; shares compounds with ABHD4 inh; purified mABHD4, FP-Rh probe fluorescence polarization; inhibition, % at 8.92 µM; 55% of 1,800 active; AID 720658;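 active = mean inhibition across replicates above the hit cutoff set in the primary screen, cut at about 30% in these data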;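 also: 0% = wild-type ABHD4 with DMSO and 100% = catalytically dead S159A mutant with DMSO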
Active calls of the source: *; . = not tested or not shown. Compounds with a hit are over-represented: about 2.8% of the library has one in this group of screens.

SMILES	ABHD4 inh	PAFAH1B3 inh	PAFAH2 FP inh	PAFAH1B2 inh	pPAFAH inh	HTRA1 inhibitor	PAFAH2 confirm	others
O=C(COC(=O)c1cccc(S(=O)(=O)N2CCCCCC2)c1)Nc1ccccc1	-9.8	4.6	65.6*	-0.8	.	-18.6	60.5*
CC(C)C(=O)N(c1cc2sc(=O)oc2c2ccccc12)S(=O)(=O)c1cccs1	42.1*	9.5	32.2*	3.3	13.5	16.5	26.1	mABHD4 conf=20.3
CCn1c(SCC(=O)c2ccc(O)c(O)c2)nnc1-c1ccccc1OC	24.9	12.4	42.3*	5.5	29.2*	37.7*	25.7	HTRA1 conf=44.0*
O=C(COC(=O)c1cc(S(=O)(=O)N2CCOCC2)ccc1F)NC1CCCCC1	-1.8	3.9	0.6	5.8	2.1	-2.7	.
Cc1noc(C)c1COc1ccc(C(=O)OCc2nnc(-c3ccc(Cl)cc3)o2)cc1	-23.9	-3.1	66.2*	0.7	3.4	-31.2	68.5*
CCn1c2ccccc2c2cc(NC(=O)COC(=O)c3cccc(OC)c3)ccc21	7.4	.	.	.	.	.	.
Cc1ccc(O)c(N=Cc2sc3ccccc3c2Cl)c1	25.3	8.2	-3.9	-1.2	23.6	24.9	.
O=c1oc(-c2ccccc2NS(=O)(=O)c2ccc3ccccc3c2)nc2ccccc12	-30.5	-19.6	36.4*	4.4	-5.8	-115.3	40.0*
O=C(COC(=O)c1cccs1)Nc1cccc(S(=O)(=O)N2CCCCC2)c1	-8.2	18.5	68.8*	-6.3	7.3	-20.1	63.5*
O=C1Nc2ccccc2/C1=N\N=C\c1ccc(O)c(O)c1	47.6*	20.8	45.8*	11.8	5.1	49.4*	17.7	HTRA1 conf=78.0*;mABHD4 conf=44.1*
CCOc1ccc(C2=Nn3c(nnc3-c3ccccc3OC)SC2)cc1	-3.4	15.3	-2.5	5.3	0.3	-23.9	.
COc1cccc(-c2ncn(CCc3ccccc3OC)c2CC(C)C)c1	-0.6	.	.	.	.	.	.
CC(C)(C)c1ccc(OC(=O)N2CCOCC2)cc1	-0.6	1.7	30.3*	-5.1	20.6	-1.5	38.3*
CCOC(=O)c1c(C)n(-c2ccc(C)cc2)c2ccc(OCC(O)CNCCCO)cc12 (stereo unspecified)	3.2	-4.2	-1.4	4.0	11.3	-10.4	.
CC1=C(C#N)C(=O)NC(=O)/C1=C\c1ccc(-c2ccc(C)cc2[N+](=O)[O-])o1	32.2*	13.6	34.6*	13.1	.	17.8	7.8	mABHD4 conf=33.4*
O=C(COC(=O)/C=C/c1ccc(Br)o1)NC1CCCCC1	-2.6	6.0	76.8*	2.2	9.2	3.8	72.7*
COCC#Cc1ccc(CC[C@H]2O[C@H]3CC[C@@H](CO)O[C@H]3C[C@H]2n2cc(C(C)(C)O)nn2)cc1	-6.5	.	.	.	.	.	.
O=C(NN=C1CCCC1)c1cc(-c2ccc(F)cc2)nc2ccccc12	-5.4	-5.7	2.9	-2.5	-7.6	-4.6	.
CCOc1ccc2noc3c2c1C(=O)c1ccccc1-3	58.1*	19.0	31.4*	17.6	21.1	48.7*	19.4	HTRA1 conf=30.9;mABHD4 conf=19.2
COc1cc(NC(=O)C2CCCN(S(=O)(=O)c3ccc(Br)s3)C2)cc(OC)c1 (stereo unspecified)	-27.2	.	.	.	.	.	.
Cc1ccc(C(=O)OCC(=O)Nc2ccccc2C(F)(F)F)cc1S(=O)(=O)N1CCOCC1	-3.6	0.9	62.9*	2.7	8.2	0.9	57.1*
CC(=O)c1sc(N/N=C\c2ccc(Br)cc2)nc1C	18.3	10.3	-1.0	3.4	6.4	-6.0	.
O=C(CCCn1c(SCC(=O)NC2CCCCC2)nc2ccccc2c1=O)NCC1CCCO1 (stereo unspecified)	4.9	11.3	-10.7	3.2	5.4	6.8	.
Cc1cc(C)n(-c2ccc(C(=O)OCC(=O)NCc3ccc(Cl)cc3)cc2)n1	2.6	-4.7	25.8	1.5	22.6	-1.6	.
Cc1ccc(N2CC(C(=O)Nc3c4c(nn3C(C)(C)C)CS(=O)(=O)C4)CC2=O)cc1C (stereo unspecified)	-2.6	-2.8	158.2*	-2.7	5.1	4.3	-0.2
SMILES	ABHD4 inh	PAFAH1B3 inh	PAFAH2 FP inh	PAFAH1B2 inh	pPAFAH inh	HTRA1 inhibitor	PAFAH2 confirm	others
N#Cc1cccc(C(=O)N2CCC(Oc3cccnc3)CC2)c1	5.2	.	.	.	.	.	.
NC(=S)N/N=C/c1ccccc1O	2.2	3.4	1.3	2.6	-3.3	-2.9	.
CCOC(=O)c1c(C)n(-c2ccc(C)cc2)c2c(C(C(C)=O)C(=O)O)c(Br)c(O)c(O)c12 (stereo unspecified)	41.4*	-5.3	81.0*	-3.1	18.1	34.4	75.5*	mABHD4 conf=30.6*
CC(C)(C)c1ccc(C(=O)/C=C2\NC(=O)CS2)cc1	-0.3	-2.4	12.4	6.6	10.1	-7.3	.
CCC(C)NC(=O)c1ccc(N2CC3CC(C2)c2cccc(=O)n2C3)c(NC(=O)c2c(F)cccc2F)c1 (stereo unspecified)	4.4	.	.	.	.	1.0	.
O=C1C(Cl)=C(N2CCCCC2)C(=O)C(Cl)=C1c1cnc(N2CCCCC2)s1	.	9.0	30.9*	9.5	.	71.3*	10.0	HTRA1 conf=16.8
COc1ccccc1/C=C/C(=O)OCC(=O)NCc1ccc2c(c1)OCO2	-1.2	6.4	50.5*	5.2	14.2	-2.5	33.2*
O=C(CCCn1c(SCC(=O)c2ccc(O)c(O)c2)nc2ccccc2c1=O)NCC1CCCO1 (stereo unspecified)	15.7	3.7	35.1*	12.9	34.1*	38.1*	10.7	HTRA1 conf=36.4*
COc1ccc(Cn2ccc3ccc(-c4ccc5ccn(C(=O)C6CCCCC6)c5c4)cc32)cc1	0.2	.	.	.	.	.	.
O=c1cc(-c2ccc(O)c(O)c2)oc2ccc3ccccc3c12	22.9	5.7	34.5*	-1.6	.	68.9*	47.5*	HTRA1 conf=70.2*
CCOC(OCC)P(=O)(CNC(c1ccccc1)(c1ccccc1)c1ccccc1)OCC (stereo unspecified)	5.2	.	.	.	.	.	.
C=CCN1[C@H](CC(C)C)COc2cccc(F)c2S1(=O)=O	-0.5	.	.	.	.	.	.
O=C(c1ccccc1)c1ccc(O)c(O)c1O	38.8*	21.2	38.3*	9.2	.	67.8*	42.3*	HTRA1 conf=79.1*;mABHD4 conf=19.5
Cc1ccc(C(=O)OCC(=O)c2ccc(Cl)s2)s1	6.6	0.8	74.0*	2.3	15.7	-7.5	65.9*
COc1ccc(NC(=O)COC(=O)c2cccc(S(=O)(=O)N(C)C)c2)cc1	0.5	5.5	41.4*	7.9	.	-2.7	25.5
O=C1C=CC(=O)C(CNc2ccc(C(=O)OCc3ccccc3)cc2)=C1	36.2*	15.1	58.9*	8.0	.	42.0*	37.0*	HTRA1 conf=18.4
